This is an account of results in ChEMBL document CHEMBL1150331, “Preparation of piperazine derivatives as 5-HT7 receptor antagonists” (Bioorg Med Chem, 2008).

Assay [1] has as its target 5-hydroxytryptamine receptor 7 (Homo sapiens, UniProt P34969). The experiment in a line: Displacement of [3H]LSD from human recombinant 5HT7 receptor expressed in CHO cell membrane. It counts as cell membranes. The gist of the method: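 Membranes incubated with 3 nM [3H]LSD in 0.25 mL 50 mM Tris·HCl pH 7.4, 10 mM MgCl2, 0.5 mM EDTA, 90 min at 27 °C. Filtered on GF/C presoaked in 0.3% PEI and counted. Nonspecific binding with 0.5 uM methiothepin. 7-8 concentrations tested in duplicate, three assays. IC50 from nonlinear regression.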

Assay [2] deals with 5-hydroxytryptamine receptor 2A (Homo sapiens, UniProt P28223). The experiment in a line: Displacement of [3H]ketanserin from human recombinant 5HT2A receptor expressed in CHOK1 cell membrane. It counts as cell membranes, CHO-K1. The gist of the method: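 Frozen membranes with 1 nM [3H]ketanserin in 50 mM Tris·HCl pH 7.4. Incubated 15 min at 37 °C. Harvested onto GF/C filters presoaked in 0.05% Brij. Nonspecific binding defined with mianserin.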
On the technique in general: Displacement assays read how much labelled ligand stays bound in the presence of the test substance.

Assay [3] deals with 5-hydroxytryptamine receptor 6 (Homo sapiens, UniProt P50406). Put plainly: Displacement of [3H]LSD from human 5HT6 receptor expressed in HeLa cells. It counts as cell-based. Summed up: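 HeLa-cell membranes with 1.8 nM [3H]LSD in 0.25 mL 50 mM Tris·HCl pH 7.4, 10 mM MgCl2, 0.5 mM EDTA. Incubated 60 min at 37 °C. Terminated by filtration through GF/C filters presoaked in 0.3% polyethylenimine. Methiothepin used for nonspecific binding.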

Assay [4] has as its target T1, 5-hydroxytryptamine receptor 2C (Homo sapiens, UniProt P28335).
T1 sequence (P28335 whole entry): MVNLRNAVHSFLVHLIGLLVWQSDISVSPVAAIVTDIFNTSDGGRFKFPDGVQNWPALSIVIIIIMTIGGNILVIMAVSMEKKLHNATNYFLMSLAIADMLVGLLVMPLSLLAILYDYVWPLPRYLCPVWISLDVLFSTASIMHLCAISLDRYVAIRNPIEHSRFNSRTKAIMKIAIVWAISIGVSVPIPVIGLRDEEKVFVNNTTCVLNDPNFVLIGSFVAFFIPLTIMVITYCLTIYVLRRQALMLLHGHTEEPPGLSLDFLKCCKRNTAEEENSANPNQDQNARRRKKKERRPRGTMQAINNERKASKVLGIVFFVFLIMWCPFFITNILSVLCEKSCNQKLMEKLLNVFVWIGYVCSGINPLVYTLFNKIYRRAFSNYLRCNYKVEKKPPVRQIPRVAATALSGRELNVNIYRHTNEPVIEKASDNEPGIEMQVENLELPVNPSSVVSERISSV
Put plainly: Displacement of [3H]mesulergine from human recombinant 5HT2C receptor expressed in CHOK1 cell membrane. In kind it is cell membranes, CHO-K1. The gist of the method: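 Frozen membranes with 1 nM [3H]mesulergine in 50 mM Tris·HCl pH 7.7 containing 0.1% ascorbic acid and pargyline. Incubated 30 min at 37 °C. Stopped by rapid filtration through GF/C filters presoaked in 1% BSA. Nonspecific binding defined with mianserin.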

The target of assay [5] is T2, 5-hydroxytryptamine receptor 1A (Homo sapiens, UniProt P08908).
T2 sequence (P08908 whole entry): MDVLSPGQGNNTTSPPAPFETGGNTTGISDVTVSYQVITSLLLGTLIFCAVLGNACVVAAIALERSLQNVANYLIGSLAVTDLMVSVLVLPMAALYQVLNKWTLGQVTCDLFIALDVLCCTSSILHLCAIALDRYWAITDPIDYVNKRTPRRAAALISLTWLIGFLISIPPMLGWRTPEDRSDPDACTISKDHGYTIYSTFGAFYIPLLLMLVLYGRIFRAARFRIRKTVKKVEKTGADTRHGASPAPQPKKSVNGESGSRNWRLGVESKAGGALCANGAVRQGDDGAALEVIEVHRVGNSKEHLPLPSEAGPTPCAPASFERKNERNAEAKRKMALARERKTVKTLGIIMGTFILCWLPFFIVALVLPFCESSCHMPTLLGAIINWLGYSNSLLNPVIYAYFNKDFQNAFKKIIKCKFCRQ
The experiment in a line: Displacement of [3H]8-OH-DPAT from human recombinant 5HT1A receptor expressed in CHOK1 cell membrane. It counts as cell membranes, CHO-K1. Summed up: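 Radioligand 0.5 nM [3H]8-OH-DPAT with receptor membranes in 0.25 mL 50 mM Tris·HCl pH 7.4, 1 mM EDTA, 2.5 mM MgCl2. Incubated 30 min at 37 °C. Stopped by rapid filtration on GF/C filters presoaked in 0.3% polyethylenimine, then scintillation counted. Nonspecific binding defined with methiothepin.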

Sequence of 5-hydroxytryptamine receptor 2A (P28223 whole entry): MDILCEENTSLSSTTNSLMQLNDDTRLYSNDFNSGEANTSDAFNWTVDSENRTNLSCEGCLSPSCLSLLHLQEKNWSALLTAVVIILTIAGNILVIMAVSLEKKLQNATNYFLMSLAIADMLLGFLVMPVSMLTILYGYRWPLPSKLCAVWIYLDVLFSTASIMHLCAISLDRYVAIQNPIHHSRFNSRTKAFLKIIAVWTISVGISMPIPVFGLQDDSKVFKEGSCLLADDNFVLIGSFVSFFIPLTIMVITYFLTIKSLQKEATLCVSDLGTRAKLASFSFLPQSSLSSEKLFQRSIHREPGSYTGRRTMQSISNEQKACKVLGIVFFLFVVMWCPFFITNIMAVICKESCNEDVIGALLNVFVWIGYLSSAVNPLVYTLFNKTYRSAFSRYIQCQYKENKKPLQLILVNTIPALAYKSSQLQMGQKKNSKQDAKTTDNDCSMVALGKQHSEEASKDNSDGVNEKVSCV
Sequence of 5-hydroxytryptamine receptor 7 (P34969 whole entry): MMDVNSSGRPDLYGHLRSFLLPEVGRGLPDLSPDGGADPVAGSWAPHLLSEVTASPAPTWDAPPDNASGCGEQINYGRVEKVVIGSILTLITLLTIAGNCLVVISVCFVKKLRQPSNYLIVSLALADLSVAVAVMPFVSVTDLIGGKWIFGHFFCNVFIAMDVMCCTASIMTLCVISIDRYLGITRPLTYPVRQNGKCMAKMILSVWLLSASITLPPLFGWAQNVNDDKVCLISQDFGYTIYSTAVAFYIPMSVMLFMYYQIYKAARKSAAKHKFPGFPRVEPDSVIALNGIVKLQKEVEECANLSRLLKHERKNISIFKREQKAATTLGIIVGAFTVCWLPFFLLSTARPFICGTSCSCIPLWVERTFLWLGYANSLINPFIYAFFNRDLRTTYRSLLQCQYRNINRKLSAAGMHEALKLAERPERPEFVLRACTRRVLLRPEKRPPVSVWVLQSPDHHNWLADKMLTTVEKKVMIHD
Sequence of 5-hydroxytryptamine receptor 6 (P50406 whole entry): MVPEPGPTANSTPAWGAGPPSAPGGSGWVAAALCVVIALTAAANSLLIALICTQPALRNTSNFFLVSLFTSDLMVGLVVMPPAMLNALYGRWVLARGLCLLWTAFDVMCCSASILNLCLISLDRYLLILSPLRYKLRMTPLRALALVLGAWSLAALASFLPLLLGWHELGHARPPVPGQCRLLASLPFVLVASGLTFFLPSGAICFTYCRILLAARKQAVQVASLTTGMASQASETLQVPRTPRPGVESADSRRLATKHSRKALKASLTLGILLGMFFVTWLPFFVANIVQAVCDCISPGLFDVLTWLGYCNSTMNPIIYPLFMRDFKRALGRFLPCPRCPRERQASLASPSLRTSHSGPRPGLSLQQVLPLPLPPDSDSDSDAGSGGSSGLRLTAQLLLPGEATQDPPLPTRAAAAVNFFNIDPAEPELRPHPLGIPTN

For the compound `O=S(=O)(NCCCN1CCN(Cc2ccccc2)CC1)c1ccc2ccccc2c1`, the IC50 (commonly the concentration at which inhibition is half-maximal) in assay [1] was determined as 476 nM.
For the compound `COc1ccc(S(=O)(=O)NCCCN2CCN(c3cccc(C(F)(F)F)c3)CC2)cc1`, the IC50 in assay [2] was 352 nM; in assay [3], 2840 nM; in assay [1], 89 nM; in assay [4], 57 nM; in assay [5], 44 nM.
With `COc1ccc(N2CCN(CCCNS(=O)(=O)c3ccc(OC)cc3)CC2)cc1`, the IC50 in assay [1] was found to be 9310 nM.
Same read-out and setting: the figure for `COc1cccc(N2CCN(CCCNS(=O)(=O)c3ccc4ccccc4c3)CC2)c1` is 223 nM; for `O=S(=O)(NCCCN1CCN(c2ccccc2F)CC1)c1ccc2ccccc2c1` it is 140 nM.
On the same count and under the same terms, the figure for `COc1ccc(S(=O)(=O)NCCCN2CCN(c3ccc(C(F)(F)F)cc3)CC2)cc1` is 384 nM; for `COc1ccc(S(=O)(=O)NC(C)CCN2CCN(c3ccccc3OC)CC2)cc1` (stereo not given) it is 580 nM; for `O=S(=O)(NCCCN1CCN(Cc2ccccc2)CC1)c1ccccc1` it is 949 nM.
`COc1ccc(S(=O)(=O)NC(C)CCN2CCN(c3cccc(C(F)(F)F)c3)CC2)cc1` (stereo not given): the IC50 was 1820 nM in assay [2]; 6920 nM in assay [3]; 107 nM in assay [1]; 1350 nM in assay [4]; 39 nM in assay [5].
The like results for `O=S(=O)(NCCCN1CCN(c2cccc(C(F)(F)F)c2)CC1)c1ccc2ccccc2c1` were, in that order, 95 nM, 1960 nM, 12 nM, 91 nM and 29 nM.
For `O=S(=O)(NCCCN1CCN(c2ccccc2)CC1)c1ccc2ccccc2c1`, the IC50 in assay [1] was determined as 681 nM.
In the case of `COc1ccc(S(=O)(=O)NCCCN2CCN(c3ccc(F)cc3)CC2)cc1`, the IC50 is 74 nM in assay [2]; greater than 10000 nM in assay [3]; 47 nM in assay [1]; 4890 nM in assay [4]; 39 nM in assay [5].
Regarding `COc1ccc(S(=O)(=O)NCCCN2CCN(c3cccc(OC)c3)CC2)cc1`, in assay [1], the IC50 was found to be 339 nM.
With `COc1ccccc1N1CCN(CCCNS(=O)(=O)c2ccc3ccccc3c2)CC1`, the IC50 in assay [2] was found to be 85 nM; in assay [3] it was 2630 nM; in assay [1], 20 nM; in assay [4] it was 241 nM; in assay [5] it was 4.6 nM.
As for `COc1ccc(S(=O)(=O)NCCCN2CCN(c3ccc([N+](=O)[O-])cc3)CC2)cc1`, in assay [1], the IC50 is greater than 10000 nM.
Same read-out and setting: the figure for `COc1ccc(S(=O)(=O)NCCCN2CCN(c3ccc(C(C)=O)cc3)CC2)cc1` is greater than 10000 nM; for `COc1ccc(S(=O)(=O)NC(C)CCN2CCN(c3ccccc3)CC2)cc1` (stereo not given) it is 377 nM; for `O=S(=O)(NCCCN1CCN(c2ccc(C(F)(F)F)cc2)CC1)c1ccc2ccccc2c1` it is 567 nM.
Take `COc1ccc(S(=O)(=O)NCCCN2CCN(c3ccccc3OC)CC2)cc1`: the IC50 was 5170 nM in assay [2], greater than 10000 nM in assay [3], 9670 nM in assay [4] and 272 nM in assay [5].
Turning to `COc1ccc(S(=O)(=O)NCCCN2CCN(c3ccccc3F)CC2)cc1`, the IC50 in assay [1] stood at 289 nM.
Turning to `COc1ccc(S(=O)(=O)NCCCN2CCN(c3ccc(Cl)c(Cl)c3)CC2)cc1`, the IC50 in assay [1] was determined as 103 nM.
Same read-out and setting: then `COc1ccc(N2CCN(CCCNS(=O)(=O)c3ccc4ccccc4c3)CC2)cc1`, with 3240 nM; and `COc1ccc(S(=O)(=O)NC(C)CCN2CCN(c3ccc(F)cc3)CC2)cc1` (stereo not given), with 373 nM; and `COc1ccc(S(=O)(=O)NCCCN2CCN(C(=O)OCc3ccccc3)CC2)cc1`, with greater than 10000 nM.
Still for that read-out and setting: then `O=S(=O)(NCCCN1CCN(c2ccc(F)cc2)CC1)c1ccc2ccccc2c1`, with 53 nM.
On the same count and under the same terms, the figure for `COc1ccc(S(=O)(=O)NCCCN2CCN(C(=O)c3ccco3)CC2)cc1` is greater than 10000 nM.
With `O=S(=O)(NCCCN1CCN(c2ccc(Cl)c(Cl)c2)CC1)c1ccc2ccccc2c1`, the IC50 in assay [2] was 19 nM; in assay [3], 768 nM; in assay [1] it was 124 nM; in assay [4], 215 nM; in assay [5], 215 nM.
In the case of `COc1ccc(S(=O)(=O)NCCCN2CCN(c3ccccc3)CC2)cc1`, the IC50 in assay [1] is greater than 10000 nM.
